Measured values: ChEMBL document CHEMBL2311431, “Synthesis and biological evaluation of some 5-arylidene-2-(1,3-thiazol-2-ylimino)-1,3-thiazolidin-4-ones as dual anti-inflammatory/antimicrobial agents” (Bioorg Med Chem, 2013)
Converted amounts (≈) assume the structure as drawn.

Legend:
Pseudomonas aeruginosa [1] = assay: Bactericidal activity against Pseudomonas aeruginosa ATCC 27853 after 72 hrs by serial subcultivation method; type: functional; details: ATCC 27853, 72 h
Bacillus cereus [2] = assay: Antibacterial activity against Bacillus cereus clinical isolate after 24 hr by microdilution test; type: functional
How it was run: (§1)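 Broth microdilution in LB medium, about 1.0×10^4 cfu per well; compounds from 1 mg/ml stocks in 5% DMSO. Incubated 24 h. MIC is the lowest concentration with no visible growth under a binocular microscope. Run in duplicate, repeated three times.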

Aspergillus flavus [3] = assay: Fungicidal activity against Aspergillus flavus ATCC 9643 after 72 hrs by serial subcultivation method; type: functional; details: ATCC 9643, 72 h
Aspergillus fumigatus [4] = assay: Fungicidal activity against Aspergillus fumigatus after 72 hrs by serial subcultivation method; type: functional
Penicillium ochrochloron [5] = assay: Fungicidal activity against Penicillium ochrochloron ATCC 9112 after 72 hrs by serial subcultivation method; type: functional; details: ATCC 9112, 72 h
Pseudomonas aeruginosa [6] = assay: Antibacterial activity against Pseudomonas aeruginosa ATCC 27853 after 24 hr by microdilution test; type: functional; details: ATCC 27853, 24 h; how it was run: as §1
[7] = target: T1, Prostaglandin G/H synthase 1 (Ovis aries) (UniProt P05979); assay: Inhibition of ovine COX1 assessed as inhibition of PGF2a production by enzyme immunoassay; set-up: concentration or dose not given beside the values; details: concentration not given here
T1 sequence (whole entry): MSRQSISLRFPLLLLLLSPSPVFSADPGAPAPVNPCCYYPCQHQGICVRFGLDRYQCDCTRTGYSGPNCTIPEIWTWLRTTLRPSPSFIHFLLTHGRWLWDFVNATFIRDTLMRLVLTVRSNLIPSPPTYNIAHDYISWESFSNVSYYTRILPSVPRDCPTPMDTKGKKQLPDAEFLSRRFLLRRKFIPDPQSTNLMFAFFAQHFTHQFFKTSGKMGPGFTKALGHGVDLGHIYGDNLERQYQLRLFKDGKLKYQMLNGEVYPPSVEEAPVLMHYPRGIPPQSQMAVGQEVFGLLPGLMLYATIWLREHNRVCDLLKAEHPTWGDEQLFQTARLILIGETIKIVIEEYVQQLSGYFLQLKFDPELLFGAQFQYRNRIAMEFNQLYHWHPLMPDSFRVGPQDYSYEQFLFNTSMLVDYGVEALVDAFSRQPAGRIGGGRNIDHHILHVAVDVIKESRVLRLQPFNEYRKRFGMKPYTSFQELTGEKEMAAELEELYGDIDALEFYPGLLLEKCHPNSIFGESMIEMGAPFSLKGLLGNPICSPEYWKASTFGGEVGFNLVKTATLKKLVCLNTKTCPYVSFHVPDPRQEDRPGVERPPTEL
How it was run: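 Ovine COX-1 from a commercial screening kit, tested with 0.1 µM arachidonic acid, which is below the saturating level. COX-derived PGH2 is reduced by SnCl2 to PGF2a, quantified by enzyme immunoassay with a broad prostaglandin antibody. At least triplicate.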

Trichoderma viride [8] = assay: Antifungal activity against Trichoderma viride IAM 5061 after 72 hrs by serial dilution technique; type: functional; details: IAM 5061, 72 h
How it was run: (§2)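 Serial dilution in malt broth; compounds from 1 mg/ml stocks in 5% DMSO; 72 h at 28 °C. MIC is the lowest concentration with no visible growth under a binocular microscope. Run in duplicate, repeated three times.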

Escherichia coli [9] = assay: Bactericidal activity against Escherichia coli ATCC 35210 after 72 hrs by serial subcultivation method; type: functional; details: ATCC 35210, 72 h
Mus musculus [10] = assay: Antiinflammatory activity in AKR mouse assessed as inhibition of carrageenan-induced paw edema at 0.01 mmol/kg, ip measured after 3.5 hrs of carrageenan-challenge; type: functional
How it was run: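 AKR mice of both sexes (pregnant females excluded), 6-10 per group, fasted during the experiment. Edema induced by intradermal 0.05 mL of 2% carrageenin into the right hind paw. Compound given at 0.01 mmol/kg ip, suspended in water with Tween-80, at the same time as carrageenin.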

Micrococcus flavus [11] = assay: Bactericidal activity against Micrococcus flavus ATCC 10240 after 72 hrs by serial subcultivation method; type: functional; details: ATCC 10240, 72 h
Mus musculus [12] = assay: Acute toxicity in AKR mouse up to 0.5 mmol/kg, ip; type: organism-based; details: in vivo
Listeria monocytogenes [13] = assay: Bactericidal activity against Listeria monocytogenes NCTC 7973 after 72 hrs by serial subcultivation method; type: functional; details: NCTC 7973, 72 h
Listeria monocytogenes [14] = assay: Antibacterial activity against Listeria monocytogenes NCTC 7973 after 24 hr by microdilution test; type: functional; details: NCTC 7973, 24 h; how it was run: as §1
Escherichia coli [15] = assay: Antibacterial activity against Escherichia coli ATCC 35210 after 24 hr by microdilution test; type: functional; details: ATCC 35210, 24 h; how it was run: as §1
Staphylococcus aureus [16] = assay: Bactericidal activity against Staphylococcus aureus ATCC 6538 after 72 hrs by serial subcultivation method; type: functional; details: ATCC 6538, 72 h
Penicillium ochrochloron [17] = assay: Antifungal activity against Penicillium ochrochloron ATCC 9112 after 72 hrs by serial dilution technique; type: functional; details: ATCC 9112, 72 h; how it was run: as §2
[18] = (§3) Inhibition of soybean lipoxygenase assessed as inhibition of sodium linolate conversion to 13-hydroperoxylinoleic acid after 4 mins by spectrophotometry; set-up: species or system Glycine max; details: read-out: IC50
Glycine max = assay: as §3
Micrococcus flavus [19] = assay: Antibacterial activity against Micrococcus flavus ATCC 10240 after 24 hr by microdilution test; type: functional; details: ATCC 10240, 24 h; how it was run: as §1
Aspergillus niger [20] = assay: Fungicidal activity against Aspergillus niger ATCC 6275 after 72 hrs by serial subcultivation method; type: functional; details: ATCC 6275, 72 h
Aspergillus fumigatus [21] = assay: Antifungal activity against Aspergillus fumigatus after 72 hrs by serial dilution technique; type: functional; how it was run: as §2
Bacillus cereus [22] = assay: Bactericidal activity against Bacillus cereus clinical isolate after 72 hrs by serial subcultivation method; type: functional
Staphylococcus aureus [23] = assay: Antibacterial activity against Staphylococcus aureus ATCC 6538 after 24 hr by microdilution test; type: functional; details: ATCC 6538, 24 h; how it was run: as §1
Talaromyces funiculosus [24] = assay: Fungicidal activity against Penicillium funiculosum ATCC 36839 after 72 hrs by serial subcultivation method; type: functional; details: ATCC 36839, 72 h
Trichoderma viride [25] = assay: Fungicidal activity against Trichoderma viride IAM 5061 after 72 hrs by serial subcultivation method; type: functional; details: IAM 5061, 72 h
Aspergillus niger [26] = assay: Antifungal activity against Aspergillus niger ATCC 6275 after 72 hrs by serial dilution technique; type: functional; details: ATCC 6275, 72 h; how it was run: as §2
Aspergillus flavus [27] = assay: Antifungal activity against Aspergillus flavus ATCC 9643 after 72 hrs by serial dilution technique; type: functional; details: ATCC 9643, 72 h; how it was run: as §2
Talaromyces funiculosus [28] = assay: Antifungal activity against Penicillium funiculosum ATCC 36839 after 72 hrs by serial dilution technique; type: functional; details: ATCC 36839, 72 h; how it was run: as §2

SMILES | MBC (Pseudomonas aeruginosa [1]) [µM] | MIC (Bacillus cereus [2]) [µM] | MFC (Aspergillus flavus [3]) [µM] | MFC (Aspergillus fumigatus [4]) [µM] | MFC (Penicillium ochrochloron [5]) [µM] | MIC (Pseudomonas aeruginosa [6]) [µM] | inhibition [7] [%] | MIC (Trichoderma viride [8]) [µM] | MBC (Escherichia coli [9]) [µM] | inhibition in vivo at 10 µmol/kg (Mus musculus [10]) [%] | MBC (Micrococcus flavus [11]) [µM] | Activity (Mus musculus [12]) | MBC (Listeria monocytogenes [13]) [µM] | MIC (Listeria monocytogenes [14]) [µM] | MIC (Escherichia coli [15]) [µM] | MBC (Staphylococcus aureus [16]) [µM] | MIC (Penicillium ochrochloron [17]) [µM] | IC50 [18] [µM] | inhibition (Glycine max) [%] | MIC (Micrococcus flavus [19]) [µM] | also measured
O=C1N/C(=N\c2nccs2)S/C1=C\c1cccc(F)c1 | 32.7 (≈ 9.99 µg/mL) | 24.6 (≈ 7.51 µg/mL) | 65.4 (≈ 20 µg/mL) | 49.1 (≈ 15 µg/mL) | 65.4 (≈ 20 µg/mL) | 24.6 (≈ 7.51 µg/mL) | 42 | 32.7 (≈ 9.99 µg/mL) | 65.4 (≈ 20 µg/mL) | 56.6 | 81.9 (≈ 25 µg/mL) | Non-toxic | 98.2 (≈ 30 µg/mL) | 81.9 (≈ 25 µg/mL) | 32.7 (≈ 9.99 µg/mL) | 65.4 (≈ 20 µg/mL) | 32.7 (≈ 9.99 µg/mL) | 90 | 72 | 65.4 (≈ 20 µg/mL) | MFC (Aspergillus niger [20]): 65.4 µM (≈ 20 µg/mL); MIC (Aspergillus fumigatus [21]): 32.7 µM (≈ 9.99 µg/mL); MBC (Bacillus cereus [22]): 32.7 µM (≈ 9.99 µg/mL); MIC (Staphylococcus aureus [23]): 32.7 µM (≈ 9.99 µg/mL); MFC (Talaromyces funiculosus [24]): 65.4 µM (≈ 20 µg/mL); MFC (Trichoderma viride [25]): 65.4 µM (≈ 20 µg/mL); MIC (Aspergillus niger [26]): 32.7 µM (≈ 9.99 µg/mL); MIC (Aspergillus flavus [27]): 32.7 µM (≈ 9.99 µg/mL); MIC (Talaromyces funiculosus [28]): 32.7 µM (≈ 9.99 µg/mL)
O=C1N/C(=N\c2nccs2)S/C1=C\c1cccc(Br)c1 | 25.6 (≈ 9.38 µg/mL) | 25.6 (≈ 9.38 µg/mL) | 25.6 (≈ 9.38 µg/mL) | 25.6 (≈ 9.38 µg/mL) | 22 (≈ 8.06 µg/mL) | 14.6 (≈ 5.35 µg/mL) | 2 | 18 (≈ 6.59 µg/mL) | 25.6 (≈ 9.38 µg/mL) | 42.7 | 25.6 (≈ 9.38 µg/mL) | Non-toxic | 18.3 (≈ 6.7 µg/mL) | 14.4 (≈ 5.27 µg/mL) | 14.6 (≈ 5.35 µg/mL) | 14.4 (≈ 5.27 µg/mL) | 18 (≈ 6.59 µg/mL) | > 150 | 34 | 18.3 (≈ 6.7 µg/mL) | MFC (Aspergillus niger [20]): 25.6 µM (≈ 9.38 µg/mL); MIC (Aspergillus fumigatus [21]): 18 µM (≈ 6.59 µg/mL); MBC (Bacillus cereus [22]): 29.2 µM (≈ 10.7 µg/mL); MIC (Staphylococcus aureus [23]): 7.3 µM (≈ 2.67 µg/mL); MFC (Talaromyces funiculosus [24]): 22 µM (≈ 8.06 µg/mL); MFC (Trichoderma viride [25]): 22 µM (≈ 8.06 µg/mL); MIC (Aspergillus niger [26]): 18 µM (≈ 6.59 µg/mL); MIC (Aspergillus flavus [27]): 22 µM (≈ 8.06 µg/mL); MIC (Talaromyces funiculosus [28]): 18 µM (≈ 6.59 µg/mL)
